ChEMBL document CHEMBL1177638, “Synthesis of pyrrolo[3,2-h]quinolinones with good photochemotherapeutic activity and no DNA damage” (Bioorg Med Chem, 2010)
Activity calls are given as the source filed them. No cut-off for these calls is given here.

Assays:
Jurkat [1] = test: Induction of apoptosis in human Jurkat cells assessed as induction of loss of membrane potential at 1 uM after 4 hrs post irradiation with 20 J/cm'2 using JC1 staining by FACS; type: functional
In short: (§1)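 Irradiated Jurkat cells treated with compound were collected 2 and 4 h after irradiation and resuspended in HBSS containing JC-1. Green (FL1) and orange (FL2) fluorescence were read by flow cytometry, with at least 10,000 events per sample. Values are mean ± SD of at least three independent experiments.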

Jurkat [2] = test: Induction of apoptosis in human Jurkat cells assessed as increase in mitochondrial ROS production at 1 uM after 6 hrs post-irradiation with 2.5 J/cm'2 by FACS analysis; type: functional
In short: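 Jurkat cells were irradiated (2.5 J/cm²) with compound present and collected 6 h later. They were resuspended in HBSS with hydroethidine and DCFDA (2.5 and 5, respectively) and held at 37 °C for 15 or 30 min. Flow cytometry used 488 nm excitation, reading 620 nm for HE and 530 nm for DCF, with at least 10,000 events. Values are mean ± SD, three independent experiments.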

Jurkat [3] = test: Induction of lipid peroxidation in human Jurkat cells irradiated with 2.5 J/cm'2 assessed as increase in malondialdehyde production after 24 hrs by TBARS assay relative to untreated control; type: functional, cell-based
In short: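 Jurkat cells (500,000) were irradiated (2.5 J/cm²) with compound present and incubated 24 h. Supernatant was kept with BHT, and cells were lysed in 1% SDS, with protein measured by the Peterson method. Malondialdehyde was measured by thiobarbituric acid reaction (fluorescence, 553 nm) against a 1,1,3,3-tetraethoxypropane standard curve. Results are given as nmol TBARS normalized to protein.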

LoVo [4] = test: Phototoxicity against human LoVo cells irradiated with 2.5 J/cm'2 after 72 hrs by MTT assay; type: functional, cell-based; conditions: light or radiation study
In short: (§2)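 Cells were seeded at 8 × 10³ and preincubated 18 h at 37 °C, 5% CO₂. Jurkat and K-562 grew in RPMI-1640, MCF-7 and NCTC-2544 in DMEM, and LoVo in Ham's F12, all with 10% FBS plus penicillin and streptomycin. Compounds in DMSO were diluted in HBSS, pH 7.2 (range 20–0.31; DMSO ≤1%) and applied 30 min at 37 °C. Wells were then UV-A irradiated (365 nm; 2.5 or 3.75 J/cm²), medium was replaced, and MTT was read after 72 h.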

Jurkat [5] = test: Induction of apoptosis in human Jurkat cells assessed as increase in mitochondrial ROS production at 2.5 uM after 6 hrs post-irradiation with 2.5 J/cm'2 by FACS analysis; type: functional
In short: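 Jurkat cells were collected 6 h after UV-A irradiation (2.5 J/cm²) with the compound and resuspended in HBSS with hydroethidine 2.5 µM or DCFDA 5 µM. They were incubated at 37 °C for 15 or 30 min. Flow cytometry used 488 nm excitation, with emission at 620 nm (HE) or 530 nm (DCF), acquiring ≥10,000 events. Values are means ± SD of three independent experiments.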

Jurkat [6] = test: Induction of apoptosis in human Jurkat cells assessed as induction of loss of membrane potential at 1 uM after 2 hrs post-irradiation with 20 J/cm'2 using JC1 staining by FACS; type: functional; in short: as §1
Jurkat [7] = test: Induction of apoptosis in human Jurkat cells assessed as phosphatidylserine esposure after 2 hrs using annexin-V FITC and PI staining by flow cytometry; type: functional, cell-based
In short: (§3)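 Jurkat cells (100,000) were irradiated (2.5 J/cm²) with compound present and centrifuged 30 min, 1 h or 2 h later. They were stained with Annexin V-FITC/PI for 15 min in the dark, and FITC (FL1) and PI (FL3) were read by flow cytometry, with at least 10,000 events. Cells were classed as intact, early apoptotic, late apoptotic/necrotic or necrotic. Values are the mean of three experiments.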

K562 [8] = test: Phototoxicity against human K562 cells irradiated with 3.75 J/cm'2 after 72 hrs by MTT assay; type: functional, cell-based; conditions: K562, light or radiation study; in short: as §2
[9] = Phototoxicity against human sNCTC-2544 cells irradiated with 3.75 J/cm'2 after 72 hrs by MTT assay; type: functional, cell-based; conditions: NCTC-2544, light or radiation study; in short: as §2
Jurkat [10] = test: Cell cycle arrest in human Jurkat cells assessed as accumulation in subG1 phase at 1 uM irradiated with 20 J/cm'2 after 24 hrs by flow cytometry; type: functional
In short: (§4)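 Exponentially growing Jurkat cells (5 × 10⁵) were irradiated with compound present. Drug was removed, and cells were kept 24 h in RPMI-1640, fixed in ice-cold 70% ethanol, and treated overnight with RNAse (10 KU/mL) in PBS. Cells were stained with propidium iodide and run on a flow cytometer, with DNA content reported as the fraction of cells in each cycle phase.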

Jurkat [11] = test: Induction of apoptosis in human Jurkat cells assessed as induction of loss of membrane potential at 1 uM after 4 hrs post-irradiation with 20 J/cm'2 by flow cytometry; type: functional; in short: as §1
Jurkat [12] = test: Cell cycle arrest in human Jurkat cells assessed as accumulation in G1 phase at 1 uM irradiated with 25 J/cm'2 after 24 hrs by flow cytometry
MCF7 [13] = test: Phototoxicity against human MCF7 cells irradiated with 3.75 J/cm'2 after 72 hrs by MTT assay; type: functional, cell-based; conditions: MCF7, light or radiation study; in short: as §2
Jurkat [14] = test: Induction of apoptosis in human Jurkat cells assessed as lysosomal dysfunction at 1 uM after 4 hrs post-irradiation with 2.5 J/cm'2 using acridine orange dye by flow cytometry; type: functional
In short: (§5)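 Jurkat cells were irradiated (2.5 J/cm²) with compound present and collected at 2 and 4 h. They were resuspended in RPMI-1640 containing acridine orange, and the percentage of red-fluorescent cells (intact lysosomes) was scored by flow cytometry. Values are mean ± SD of at least three independent experiments.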

Jurkat [15] = test: Phototoxicity against human Jurkat cells irradiated with 2.5 J/cm'2 after 72 hrs by MTT assay; type: functional, cell-based; conditions: light or radiation study; in short: as §2
K562 [16] = test: Phototoxicity against human K562 cells irradiated with 2.5 J/cm'2 after 72 hrs by MTT assay; type: functional, cell-based; conditions: K562, light or radiation study; in short: as §2
Jurkat [17] = test: Phototoxicity against human Jurkat cells irradiated with 3.75 J/cm'2 after 72 hrs by MTT assay; type: functional, cell-based; conditions: light or radiation study; in short: as §2
Jurkat [18] = test: Induction of apoptosis in human Jurkat cells assessed as induction of loss of membrane potential at 1 uM after 2 hrs post-irradiation with 20 J/cm'2 by flow cytometry; type: functional; in short: as §1
Jurkat [19] = test: Cell cycle arrest in human Jurkat cells assessed as accumulation in G2/M phase at 1 uM irradiated with 25 J/cm'2 after 24 hrs by flow cytometry
Nucleic Acid = test: Binding affinity to salmon testes DNA assessed as intercalation by linear dichroism experiment; type: nucleic-acid assay; conditions: Salmonidae
In short: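 Salmon testes DNA was mixed with compound at [Drug]/[DNA] ratios of 0, 0.02 and 0.04 in 10 mM phosphate buffer, pH 7.2. Samples were oriented in a rotating cylindrical flow cuvette (0.14 cm path, 800 rpm), and linear dichroism spectra were recorded over roughly 250–450 nm.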

MCF7 [20] = test: Phototoxicity against human MCF7 cells irradiated with 2.5 J/cm'2 after 72 hrs by MTT assay; type: functional, cell-based; conditions: MCF7, light or radiation study; in short: as §2
Jurkat [21] = test: Induction of apoptosis in human Jurkat cells assessed as lysosomal dysfunction at 1 uM after 2 hrs post-irradiation with 2.5 J/cm'2 using acridine orange dye by flow cytometry; type: functional; in short: as §5
LoVo [22] = test: Phototoxicity against human LoVo cells irradiated with 3.75 J/cm'2 after 72 hrs by MTT assay; type: functional, cell-based; conditions: light or radiation study; in short: as §2
Jurkat [23] = test: Cell cycle arrest in human Jurkat cells assessed as accumulation in S phase at 1 uM irradiated with 20 J/cm'2 after 24 hrs by flow cytometry; type: functional; in short: as §4
[24] = Phototoxicity against human sNCTC-2544 cells irradiated with 2.5 J/cm'2 after 72 hrs by MTT assay; type: functional, cell-based; conditions: NCTC-2544, light or radiation study; in short: as §2
Jurkat [25] = test: Induction of apoptosis in human Jurkat cells assessed as phosphatidylserine esposure after 30 mins using annexin-V FITC and PI staining by flow cytometry; type: functional, cell-based; in short: as §3

SMILES	Activity (Jurkat [1]) [%]	Activity (Jurkat [2]) [%]	Activity (Jurkat [3])	IC50 (LoVo [4]) [nM]	Activity (Jurkat [6]) [%]	IC50 (K562 [8]) [nM]	IC50 [9] [nM]	Activity (Jurkat [10]) [%]	Activity (Jurkat [11]) [%]	Activity (Jurkat [12]) [%]	IC50 (MCF7 [13]) [nM]	Activity (Jurkat [14]) [%]	IC50 (Jurkat [15]) [nM]	IC50 (K562 [16]) [nM]	IC50 (Jurkat [17]) [nM]	Activity (Jurkat [18]) [%]	Activity (Jurkat [19]) [%]	Activity (Nucleic Acid)	IC50 (MCF7 [20]) [nM]	Activity (Jurkat [21]) [%]	also measured
CCOC(=O)c1cc2c(n1Cc1ccc(OC)cc1)-c1[nH]c(=O)c(S(=O)(=O)c3ccccc3)cc1CC2	25.86	79.08	Dose-dependent effect	1100	55.57	900	1600	74.7	47.07	12.6	1300	63.16	800	1000	700	44.43	6.6	inactive	1600	58.5	Activity (Jurkat [5]): Active; Activity (Jurkat [7]): Active; IC50 (LoVo [22]): 1000 nM; Activity (Jurkat [23]): 6.1%; IC50 [24]: 1900 nM
CCOC(=O)c1cc2c(n1C)-c1[nH]c(=O)c(S(=O)(=O)c3ccccc3)cc1CC2	94.8	0.7	Dose-dependent effect	1100	98.68	900	1100	63.3	5.14	16.1	1000	36.97	700	1000	500	1.3	14	inactive	1200	29.72	Activity (Jurkat [25]): Active; IC50 (LoVo [22]): 1000 nM; Activity (Jurkat [23]): 6.6%; IC50 [24]: 1200 nM
CCOC(=O)c1cc2c(n1Cc1ccccc1)-c1[nH]c(=O)c(S(=O)(=O)c3ccccc3)cc1CC2	32.82	24.4	Dose-dependent effect	900	75.74	600	1000	68.5	67.18	16.1	800	55.82	800	900	600	24.26	7.2	inactive	900	29.76	Activity (Jurkat [5]): Active; Activity (Jurkat [7]): Active; IC50 (LoVo [22]): 800 nM; Activity (Jurkat [23]): 8.2%; IC50 [24]: 1100 nM
